Calls of active or inactive are those of the source. The calls are words filed in the database; no cut-off is given here.
Experiments:
[1] = biological target: T1, Tyrosyl-DNA phosphodiesterase 1 (Homo sapiens, UniProt Q9NUW8); test: Inhibition of human recombinant Tdp1 using 5'-[32P]-labeled single-stranded DNA oligonucleotide containing 3'-phosphotyrosine as substrate assessed as prevention of generation of oligonucleotide with free 3'-phosphate after 15 mins by PAGE analysis
[2] = biological target: T2, DNA topoisomerase 1 (Homo sapiens) (UniProt P11387); test: Inhibition of human recombinant Top1-mediated DNA cleavage by polyacrylamide gel electrophoresis relative to camptothecin; design: concentration or dose not given beside the values
T2 sequence (whole entry): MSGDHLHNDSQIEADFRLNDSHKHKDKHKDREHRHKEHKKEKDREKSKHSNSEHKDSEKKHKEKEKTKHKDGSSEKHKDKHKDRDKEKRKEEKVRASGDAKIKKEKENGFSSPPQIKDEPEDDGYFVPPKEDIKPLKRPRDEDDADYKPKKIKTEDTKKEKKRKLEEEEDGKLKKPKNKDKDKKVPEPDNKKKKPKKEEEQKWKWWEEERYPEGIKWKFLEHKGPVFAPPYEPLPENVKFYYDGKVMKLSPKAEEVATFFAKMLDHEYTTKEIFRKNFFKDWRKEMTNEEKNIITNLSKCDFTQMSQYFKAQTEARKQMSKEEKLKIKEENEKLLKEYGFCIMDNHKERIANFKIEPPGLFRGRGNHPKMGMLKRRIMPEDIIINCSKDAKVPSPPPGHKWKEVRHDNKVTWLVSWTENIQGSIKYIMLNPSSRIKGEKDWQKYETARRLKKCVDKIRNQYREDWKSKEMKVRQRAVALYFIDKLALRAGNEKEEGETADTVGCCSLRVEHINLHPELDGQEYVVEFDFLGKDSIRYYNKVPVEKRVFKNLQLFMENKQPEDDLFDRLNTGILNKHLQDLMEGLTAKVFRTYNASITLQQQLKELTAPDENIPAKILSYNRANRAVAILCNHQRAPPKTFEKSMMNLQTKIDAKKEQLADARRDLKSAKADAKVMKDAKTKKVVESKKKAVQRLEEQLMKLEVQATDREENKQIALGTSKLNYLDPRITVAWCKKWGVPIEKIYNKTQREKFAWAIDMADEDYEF
Procedure, shortened: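 Baculovirus-purified human recombinant Top1 was incubated for 20 min at 25 °C, with compounds at various concentrations, with about 2 nM of a 117-bp oligonucleotide 3′-end-labeled with [α-³²P]dGTP. Reactions were stopped with 0.5% SDS and run on 20% denaturing PAGE. Cleavage bands were phosphorimaged and graded semiquantitatively against 1 μM camptothecin.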

[3] = biological target: T1, Tyrosyl-DNA phosphodiesterase 1; test: Inhibition of human Tdp1 in Tdp1-deficient chicken DT40 whole cell extract using 5'-[32P]-labeled single-stranded DNA oligonucleotide containing 3'-phosphotyrosine as substrate after 15 mins by PAGE analysis

T1 sequence (Q9NUW8 whole entry): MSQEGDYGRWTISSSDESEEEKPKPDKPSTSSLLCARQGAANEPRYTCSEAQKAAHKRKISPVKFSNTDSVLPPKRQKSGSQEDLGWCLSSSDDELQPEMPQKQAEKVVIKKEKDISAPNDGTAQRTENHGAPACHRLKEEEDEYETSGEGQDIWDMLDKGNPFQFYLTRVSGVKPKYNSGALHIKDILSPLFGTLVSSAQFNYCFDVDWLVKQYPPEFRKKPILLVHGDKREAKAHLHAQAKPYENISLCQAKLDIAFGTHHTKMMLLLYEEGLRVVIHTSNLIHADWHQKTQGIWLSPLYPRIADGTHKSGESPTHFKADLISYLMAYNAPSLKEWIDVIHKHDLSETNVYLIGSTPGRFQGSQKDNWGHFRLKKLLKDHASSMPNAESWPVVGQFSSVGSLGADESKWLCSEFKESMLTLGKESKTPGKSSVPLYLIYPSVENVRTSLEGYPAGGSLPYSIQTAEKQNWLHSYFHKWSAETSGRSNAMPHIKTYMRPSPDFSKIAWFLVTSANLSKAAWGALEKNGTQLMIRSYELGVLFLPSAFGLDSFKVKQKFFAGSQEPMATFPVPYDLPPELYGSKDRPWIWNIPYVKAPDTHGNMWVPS

Row | SMILES | IC50 [1] [µM] | inhibition [2] | IC50 [3] [µM] | inhibition ([2]; concentration not given here) [%] | inhibition [1]
1 | O=C1c2ccccc2-c2c1c1ccccc1c(=O)n2CCCCCCCCCCCNS(=O)(=O)c1ccc(Br)cc1 | > 111 | inactive | – | – | –
2 | O=C1c2ccccc2-c2c1c1ccccc1c(=O)n2CCCNS(=O)(=O)c1ccccc1 | > 111 | inactive | – | – | –
3 | O=C1c2ccccc2-c2c1c1ccccc1c(=O)n2CCCCO | > 111 | – | – | – | –
4 | Cc1ccc(S(=O)(=O)OCCCCCCCn2c3c(c4ccccc4c2=O)C(=O)c2ccccc2-3)cc1 | > 111 | – | – | – | –
5 | O=C1c2ccccc2-c2c1c1ccccc1c(=O)n2CCCCCCCCCCn1c2c(c3ccccc3c1=O)C(=O)c1ccccc1-2 | > 111 | – | – | – | –
6 | O=C1c2ccccc2-c2c1c1ccccc1c(=O)n2CCCCCCCCCCNS(=O)(=O)c1ccccc1 | > 111 | inactive | – | – | –
7 | CS(=O)(=O)NCCn1c2c(c3ccccc3c1=O)C(=O)c1ccccc1-2 | > 111 | inactive | – | – | –
8 | Cc1ccc(S(=O)(=O)NCCCCCCCCn2c3c(c4ccccc4c2=O)C(=O)c2ccccc2-3)cc1 | > 111 | inactive | – | – | –
9 | O=C1c2ccccc2-c2c1c1ccccc1c(=O)n2CCCCCNS(=O)(=O)c1ccc(Br)cc1 | > 111 | inactive | – | – | –
10 | CS(=O)(=O)NCCCCCCCCCCn1c2c(c3ccccc3c1=O)C(=O)c1ccccc1-2 | > 111 | inactive | – | – | –
11 | O=C1c2ccccc2-c2c1c1ccccc1c(=O)n2CCCCCCCCCNS(=O)(=O)c1ccc(Br)cc1 | > 111 | inactive | – | – | –
12 | CS(=O)(=O)NCCCCCCCCCn1c2c(c3ccccc3c1=O)C(=O)c1ccccc1-2 | > 111 | inactive | – | – | –
13 | O=C1c2ccccc2-c2c1c1ccccc1c(=O)n2CCCCCCCCCCCCn1c2c(c3ccccc3c1=O)C(=O)c1ccccc1-2 | > 111 | – | – | – | –
14 | CS(=O)(=O)NCCCCCCCCCCCn1c2c(c3ccccc3c1=O)C(=O)c1ccccc1-2 | > 111 | inactive | – | – | –
15 | Cc1ccc(S(=O)(=O)NCCn2c3c(c4ccccc4c2=O)C(=O)c2ccccc2-3)cc1 | > 111 | inactive | – | – | –
16 | NCCCCCn1c2c(c3ccccc3c1=O)C(=O)c1ccccc1-2 | 17.5 | – | 28 | 0 | –
17 | NCCCCCCCCCn1c2c(c3ccccc3c1=O)C(=O)c1ccccc1-2 | 47 | – | 48 | 0 | Dose-dependent effect
18 | Cc1ccc(S(=O)(=O)NCCCCCCn2c3c(c4ccccc4c2=O)C(=O)c2ccccc2-3)cc1 | > 111 | inactive | – | – | –
19 | Cc1ccc(S(=O)(=O)OCCCn2c3c(c4ccccc4c2=O)C(=O)c2ccccc2-3)cc1 | > 111 | – | – | – | –
20 | Cc1ccc(S(=O)(=O)OCCCCCn2c3c(c4ccccc4c2=O)C(=O)c2ccccc2-3)cc1 | > 111 | – | – | – | –
21 | Cc1ccc(S(=O)(=O)NCCCCCCCCCCn2c3c(c4ccccc4c2=O)C(=O)c2ccccc2-3)cc1 | > 111 | inactive | – | – | –

Row | SMILES | IC50 [1] [µM] | inhibition [2] | IC50 [3] [µM] | inhibition ([2]; concentration not given here) [%] | inhibition [1]
22 | Cc1ccc(S(=O)(=O)OCCCCCCn2c3c(c4ccccc4c2=O)C(=O)c2ccccc2-3)cc1 | > 111 | – | – | – | –
23 | CS(=O)(=O)NCCCCCCn1c2c(c3ccccc3c1=O)C(=O)c1ccccc1-2 | > 111 | inactive | – | – | –
24 | NCCCCCCCCCCCn1c2c(c3ccccc3c1=O)C(=O)c1ccccc1-2 | 12.8 | – | 14.1 | 20 | –
25 | O=C1c2ccccc2-c2c1c1ccccc1c(=O)n2CCCO | > 111 | – | – | – | –
26 | Cc1ccc(S(=O)(=O)NCCCCCCCCCCCn2c3c(c4ccccc4c2=O)C(=O)c2ccccc2-3)cc1 | > 111 | inactive | – | – | –
27 | CS(=O)(=O)NCCCCCCCCn1c2c(c3ccccc3c1=O)C(=O)c1ccccc1-2 | > 111 | inactive | – | – | –
28 | O=C1c2ccccc2-c2c1c1ccccc1c(=O)n2CCO | > 111 | – | – | – | –
29 | Cc1ccc(S(=O)(=O)NCCCCCCCCCn2c3c(c4ccccc4c2=O)C(=O)c2ccccc2-3)cc1 | > 111 | inactive | – | – | –
30 | O=C1c2ccccc2-c2c1c1ccccc1c(=O)n2CCCCCCCNS(=O)(=O)c1ccc(Br)cc1 | > 111 | inactive | – | – | –
31 | O=C1c2ccccc2-c2c1c1ccccc1c(=O)n2CCCCCCCCCCCn1c2c(c3ccccc3c1=O)C(=O)c1ccccc1-2 | > 111 | – | – | – | –
32 | O=C1c2ccccc2-c2c1c1ccccc1c(=O)n2CCCCCO | > 111 | – | – | – | –
33 | O=C1c2ccccc2-c2c1c1ccccc1c(=O)n2CCCCCCCCCCNS(=O)(=O)c1ccc(Br)cc1 | > 111 | inactive | – | – | –
34 | Cc1ccc(S(=O)(=O)NCCCCCn2c3c(c4ccccc4c2=O)C(=O)c2ccccc2-3)cc1 | > 111 | inactive | – | – | –
35 | Cc1ccc(S(=O)(=O)NCCCCn2c3c(c4ccccc4c2=O)C(=O)c2ccccc2-3)cc1 | > 111 | inactive | – | – | –
36 | NCCCCn1c2c(c3ccccc3c1=O)C(=O)c1ccccc1-2 | – | – | 23.4 | 75 | –
37 | O=C1c2ccccc2-c2c1c1ccccc1c(=O)n2CCCNCCCNCCCn1c2c(c3ccccc3c1=O)C(=O)c1ccccc1-2 | 1.52 | – | – | 100 | –
38 | O=C1c2ccccc2-c2c1c1ccccc1c(=O)n2CCCCCCCCNS(=O)(=O)c1ccccc1 | > 111 | inactive | – | – | –
39 | O=C1c2ccccc2-c2c1c1ccccc1c(=O)n2CCCCCCCCNS(=O)(=O)c1ccc(Br)cc1 | > 111 | inactive | – | – | –
40 | CS(=O)(=O)NCCCCn1c2c(c3ccccc3c1=O)C(=O)c1ccccc1-2 | > 111 | inactive | – | – | –
41 | CS(=O)(=O)NCCCCCCCCCCCCn1c2c(c3ccccc3c1=O)C(=O)c1ccccc1-2 | > 111 | inactive | – | – | –
42 | O=C1c2ccccc2-c2c1c1ccccc1c(=O)n2CCNS(=O)(=O)c1ccccc1 | > 111 | inactive | – | – | –

Row | SMILES | IC50 [1] [µM] | inhibition [2] | IC50 [3] [µM] | inhibition ([2]; concentration not given here) [%] | inhibition [1]
43 | O=C1c2ccccc2-c2c1c1ccccc1c(=O)n2CCNS(=O)(=O)c1ccc(Br)cc1 | > 111 | inactive | – | – | –
44 | CS(=O)(=O)NCCCCCCCn1c2c(c3ccccc3c1=O)C(=O)c1ccccc1-2 | > 111 | inactive | – | – | –
45 | O=C1c2ccccc2-c2c1c1ccccc1c(=O)n2CCCCCCNS(=O)(=O)c1ccc(Br)cc1 | > 111 | inactive | – | – | –
46 | CS(=O)(=O)NCCCCCn1c2c(c3ccccc3c1=O)C(=O)c1ccccc1-2 | > 111 | inactive | – | – | –
47 | O=C1c2ccccc2-c2c1c1ccccc1c(=O)n2CCCCCCNS(=O)(=O)c1ccccc1 | > 111 | inactive | – | – | –
48 | O=C1c2ccccc2-c2c1c1ccccc1c(=O)n2CCCCNS(=O)(=O)c1ccc(Br)cc1 | > 111 | inactive | – | – | –
49 | Cc1ccc(S(=O)(=O)NCCCCCCCn2c3c(c4ccccc4c2=O)C(=O)c2ccccc2-3)cc1 | > 111 | inactive | – | – | –
50 | CS(=O)(=O)NCCCn1c2c(c3ccccc3c1=O)C(=O)c1ccccc1-2 | > 111 | inactive | – | – | –
51 | O=C1c2ccccc2-c2c1c1ccccc1c(=O)n2CCCCCCCNS(=O)(=O)c1ccccc1 | > 111 | inactive | – | – | –
52 | Cc1ccc(S(=O)(=O)OCCCCn2c3c(c4ccccc4c2=O)C(=O)c2ccccc2-3)cc1 | > 111 | – | – | – | –
53 | O=C1c2ccccc2-c2c1c1ccccc1c(=O)n2CCCCCCCCCCCCNS(=O)(=O)c1ccc(Br)cc1 | > 111 | inactive | – | – | –
54 | Cc1ccc(S(=O)(=O)NCCCn2c3c(c4ccccc4c2=O)C(=O)c2ccccc2-3)cc1 | > 111 | inactive | – | – | –
55 | O=C1c2ccccc2-c2c1c1ccccc1c(=O)n2CCCCCNS(=O)(=O)c1ccccc1 | > 111 | inactive | – | – | –
56 | O=C1c2ccccc2-c2c1c1ccccc1c(=O)n2CCCNS(=O)(=O)c1ccc(Br)cc1 | > 111 | inactive | – | – | –
57 | O=C1c2ccccc2-c2c1c1ccccc1c(=O)n2CCCCCCCCCNS(=O)(=O)c1ccccc1 | > 111 | inactive | – | – | –
58 | O=C1c2ccccc2-c2c1c1ccccc1c(=O)n2CCCCCCCCCCCCNS(=O)(=O)c1ccccc1 | > 111 | inactive | – | – | –
59 | O=C1c2ccccc2-c2c1c1ccccc1c(=O)n2CCCCCCCCCCCNS(=O)(=O)c1ccccc1 | > 111 | inactive | – | – | –
60 | Cc1ccc(S(=O)(=O)NCCCCCCCCCCCCn2c3c(c4ccccc4c2=O)C(=O)c2ccccc2-3)cc1 | > 111 | inactive | – | – | –
61 | O=C1c2ccccc2-c2c1c1ccccc1c(=O)n2CCCCNS(=O)(=O)c1ccccc1 | > 111 | inactive | – | – | –
